We go through two compounds from ChEMBL document CHEMBL2321834 (J Med Chem, 2013).

SMILES strings stand for the structures. pIC50: −log10 of the molar value.

Assay [1] addresses T1, Estrogen receptor (Homo sapiens) (UniProt P03372).
T1 sequence (whole entry): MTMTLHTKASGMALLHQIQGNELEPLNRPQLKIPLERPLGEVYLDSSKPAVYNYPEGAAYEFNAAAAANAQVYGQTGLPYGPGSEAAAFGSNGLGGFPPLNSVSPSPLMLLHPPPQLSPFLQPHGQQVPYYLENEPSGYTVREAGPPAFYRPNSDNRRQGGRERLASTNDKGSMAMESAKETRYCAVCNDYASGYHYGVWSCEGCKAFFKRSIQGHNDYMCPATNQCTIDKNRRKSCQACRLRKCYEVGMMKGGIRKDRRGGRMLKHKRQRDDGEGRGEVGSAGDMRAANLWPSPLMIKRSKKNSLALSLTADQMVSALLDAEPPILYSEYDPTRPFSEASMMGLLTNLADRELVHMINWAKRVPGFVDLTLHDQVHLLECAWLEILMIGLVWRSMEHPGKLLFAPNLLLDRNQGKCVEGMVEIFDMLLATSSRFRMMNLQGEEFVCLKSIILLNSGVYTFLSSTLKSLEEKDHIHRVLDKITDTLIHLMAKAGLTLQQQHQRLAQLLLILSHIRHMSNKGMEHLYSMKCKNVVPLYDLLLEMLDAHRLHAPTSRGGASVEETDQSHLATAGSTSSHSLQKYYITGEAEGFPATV
Nature of the assay: Displacement of [3H]E2 from human recombinant ERalpha after 1 hr by scintillation counting analysis relative to E2. An outline of the steps: (§1)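 Competitive binding assay against ERα and ERβ, with E2 as internal reference.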

The target in assay [2] is T2, 17-beta-hydroxysteroid dehydrogenase type 2 (Homo sapiens) (UniProt P37059).
T2 sequence (whole entry): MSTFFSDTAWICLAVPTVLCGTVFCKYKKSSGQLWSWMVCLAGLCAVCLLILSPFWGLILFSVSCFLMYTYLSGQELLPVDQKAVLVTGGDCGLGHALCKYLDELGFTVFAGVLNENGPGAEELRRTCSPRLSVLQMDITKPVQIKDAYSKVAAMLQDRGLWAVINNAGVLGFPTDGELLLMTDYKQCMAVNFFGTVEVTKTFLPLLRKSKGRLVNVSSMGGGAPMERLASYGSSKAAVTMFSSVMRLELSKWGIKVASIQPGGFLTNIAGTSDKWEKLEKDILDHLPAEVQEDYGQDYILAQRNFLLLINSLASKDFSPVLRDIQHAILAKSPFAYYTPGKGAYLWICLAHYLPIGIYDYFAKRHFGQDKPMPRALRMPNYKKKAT
Briefly: Inhibition of 17beta-HSD2 in human MDA-MB-231 cells using [3H]E2 as substrate at 1 uM after 6 hrs by HPLC analysis. The assay is classed as cell-based.

The species entered for assay [3] is Homo sapiens. Nature of the assay: Selectivity ratio of IC50 for 17beta-HSD1 in human placental microsomal fraction to IC50 for 17beta-HSD2 in human placental microsomal fraction. The assay is classed as microsomes. Particulars: Microsome.
For assay [4], the target named is T2, 17-beta-hydroxysteroid dehydrogenase type 2 (Homo sapiens). Particulars: Placenta, Microsomal, at 1 µM.
In assay [5] the target is T3, 17-beta-hydroxysteroid dehydrogenase type 1 (Homo sapiens) (UniProt P14061).
T3 sequence (whole entry): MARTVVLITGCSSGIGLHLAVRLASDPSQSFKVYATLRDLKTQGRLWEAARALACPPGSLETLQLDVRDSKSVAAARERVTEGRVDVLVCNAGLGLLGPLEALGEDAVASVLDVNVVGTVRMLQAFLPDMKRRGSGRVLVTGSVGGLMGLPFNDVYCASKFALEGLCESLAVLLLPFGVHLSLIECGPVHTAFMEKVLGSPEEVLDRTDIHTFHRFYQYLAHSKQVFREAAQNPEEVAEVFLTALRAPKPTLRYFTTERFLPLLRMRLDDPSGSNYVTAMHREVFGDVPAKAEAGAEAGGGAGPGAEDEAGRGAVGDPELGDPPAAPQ
Particulars: at 1 µM.

Assay [6] concerns the target Estrogen receptor beta (Homo sapiens) (UniProt Q92731). Briefly: Displacement of [3H]E2 from human recombinant ERbeta after 1 hr by scintillation counting analysis relative to E2. Summed up: as §1
For orientation: In a radioligand displacement assay an active substance lowers the binding of a labelled ligand.

The target of assay [7] is T4, 17-beta-hydroxysteroid dehydrogenase type 1 (Homo sapiens, UniProt P14061).
T4 sequence (P14061 whole entry): T3 sequence (whole entry)
Nature of the assay: Inhibition of 17beta-HSD1 in human placental cytosolic fraction using [3H]E1 as substrate assessed as formation of E2 by HPLC analysis.

Estrogen receptor beta (Homo sapiens), sequence (Q92731 whole entry): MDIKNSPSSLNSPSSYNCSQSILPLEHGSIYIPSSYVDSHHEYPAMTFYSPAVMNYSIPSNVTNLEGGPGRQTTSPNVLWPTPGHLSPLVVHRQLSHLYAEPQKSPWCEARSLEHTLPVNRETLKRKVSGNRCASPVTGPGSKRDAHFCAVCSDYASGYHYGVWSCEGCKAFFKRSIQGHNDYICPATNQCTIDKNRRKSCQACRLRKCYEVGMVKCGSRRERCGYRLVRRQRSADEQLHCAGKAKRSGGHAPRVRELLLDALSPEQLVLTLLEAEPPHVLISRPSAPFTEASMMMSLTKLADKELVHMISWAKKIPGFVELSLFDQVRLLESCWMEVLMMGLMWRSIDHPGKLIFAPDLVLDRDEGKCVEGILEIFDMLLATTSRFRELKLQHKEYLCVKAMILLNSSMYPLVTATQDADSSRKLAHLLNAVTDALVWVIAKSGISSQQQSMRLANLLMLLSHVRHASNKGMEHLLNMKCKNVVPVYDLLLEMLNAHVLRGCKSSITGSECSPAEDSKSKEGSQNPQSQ

In general, inhibition refers to the share of the control response that was lost under treatment. Higher therefore signals a strong effect. With `COc1cccc(N(C)C(=O)c2ccc(-c3cccc(N(C)C)c3)s2)c1`, the RBA in assay [1] and in assay [6] was < 0.1% in each case. Also, the inhibition in assay [2] is 71%; in assay [4] it was 82%; in assay [5] it was 11%. In addition, the Ratio IC50 in assay [3] was found to be 63.
A word on the pIC50: it is −log10 of the IC50, conventionally taken in molar units. As for `COc1cccc(N(C)C(=O)c2ccc(-c3ccc(OC)c(F)c3)s2)c1`, the RBA in assay [1] and in assay [6] was < 0.1% each time. The pIC50 in assay [7] is < 4.40. Also, the inhibition worked out at 72% in assay [4] and 15% in assay [5].
